Data set [1] can be described thus: Lipophilicity, log D of the compound at pH 7.4. The format is physicochemical. To be noted: buffer.
The target in data set [2] is AMP-activated protein kinase, AMPK (Homo sapiens) (UniProt P54646+O43741+P54619+Q9UGJ0+Q9Y478+Q13131+Q9UGI9). Briefly: Inhibition of AMPK (unknown origin) at 1 uM relative to control. The format is protein-complex assay. An outline of the steps: (§1)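 Single-point screen of each compound against a panel of 59 protein kinases, at 1 or 10 μM. The panel data are also summarised as a rescaled geometric mean selectivity score.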

Data set [3] concerns the target Insulin-like growth factor 1 receptor (Homo sapiens) (UniProt P08069). Briefly: Inhibition of IGF1R (unknown origin) at 1 uM relative to control. Summed up: as §1
The target in data set [4] is Tyrosine-protein kinase Lck (Homo sapiens) (UniProt P06239). The data set can be described thus: Inhibition of Lck (unknown origin) at 1 uM relative to control. An outline of the steps:
as §1

Data set [5] addresses Serine/threonine-protein kinase PLK1 (Homo sapiens) (UniProt P53350). The data set can be described thus: Inhibition of PLK1 (unknown origin) at 1 uM relative to control. Summed up:
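Single-concentration screen of each compound against a 59-protein-kinase panel, run at 10 µM or 1 µM. Activity relative to control is shown as a heat map across the panel.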

Data set [6] has as its target Ribosomal protein S6 kinase beta-1 (Homo sapiens) (UniProt P23443). The data set can be described thus: Inhibition of S6K1 (unknown origin) at 1 uM relative to control. An outline of the steps: (§2)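 Single-concentration screen across a panel of 59 protein kinases, with each compound tested at one fixed concentration. The read-out is residual kinase activity relative to control. Panel results are also condensed into a rescaled geometric mean (RGM) selectivity score.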

The target in data set [7] is SRSF protein kinase 1 (Homo sapiens) (UniProt Q96SB4). The data set can be described thus: Inhibition of SRPK1 (unknown origin) at 1 uM relative to control. Summed up: as §2
In data set [8] the target is Tyrosine-protein kinase Yes (Homo sapiens) (UniProt P07947). Briefly: Inhibition of YES1 (unknown origin) at 1 uM relative to control. Summed up: as §2
The nature of data set [9]: Ratio of drug level in mouse brain to plasma. Particulars: read-out: BPR. Summed up: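 Mice; ratio based on total (not unbound) compound concentrations in brain versus plasma.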

This passage reports logD, inhibition and Kp results from ChEMBL document CHEMBL4330096, “Discovery of potent and selective 5-azaindazole inhibitors of leucine-rich repeat kinase 2 (LRRK2) - Part 1” (Bioorg Med Chem Lett, 2019).

Sequence of Insulin-like growth factor 1 receptor (Homo sapiens) (P08069 31-736 limits assumed): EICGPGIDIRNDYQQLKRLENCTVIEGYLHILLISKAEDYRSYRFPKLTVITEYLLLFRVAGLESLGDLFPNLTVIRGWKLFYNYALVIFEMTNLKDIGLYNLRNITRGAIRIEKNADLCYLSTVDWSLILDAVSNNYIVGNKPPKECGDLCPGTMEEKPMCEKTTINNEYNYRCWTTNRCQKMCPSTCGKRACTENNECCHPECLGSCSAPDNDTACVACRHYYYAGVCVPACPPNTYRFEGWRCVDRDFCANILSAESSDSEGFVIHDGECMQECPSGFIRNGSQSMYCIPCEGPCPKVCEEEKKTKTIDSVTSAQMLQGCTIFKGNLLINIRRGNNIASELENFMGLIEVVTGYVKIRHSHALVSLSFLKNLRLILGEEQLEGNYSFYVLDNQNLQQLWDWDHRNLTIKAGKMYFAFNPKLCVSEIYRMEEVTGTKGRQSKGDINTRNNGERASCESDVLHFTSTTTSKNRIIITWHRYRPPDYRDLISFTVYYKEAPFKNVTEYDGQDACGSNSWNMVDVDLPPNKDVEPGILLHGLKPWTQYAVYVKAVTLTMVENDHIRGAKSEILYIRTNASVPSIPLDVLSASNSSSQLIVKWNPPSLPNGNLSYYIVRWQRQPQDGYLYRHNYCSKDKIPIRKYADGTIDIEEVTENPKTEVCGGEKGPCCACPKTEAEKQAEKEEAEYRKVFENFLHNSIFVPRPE
Sequence of Insulin-like growth factor 1 receptor (Homo sapiens) (P08069 741-1367 limits assumed): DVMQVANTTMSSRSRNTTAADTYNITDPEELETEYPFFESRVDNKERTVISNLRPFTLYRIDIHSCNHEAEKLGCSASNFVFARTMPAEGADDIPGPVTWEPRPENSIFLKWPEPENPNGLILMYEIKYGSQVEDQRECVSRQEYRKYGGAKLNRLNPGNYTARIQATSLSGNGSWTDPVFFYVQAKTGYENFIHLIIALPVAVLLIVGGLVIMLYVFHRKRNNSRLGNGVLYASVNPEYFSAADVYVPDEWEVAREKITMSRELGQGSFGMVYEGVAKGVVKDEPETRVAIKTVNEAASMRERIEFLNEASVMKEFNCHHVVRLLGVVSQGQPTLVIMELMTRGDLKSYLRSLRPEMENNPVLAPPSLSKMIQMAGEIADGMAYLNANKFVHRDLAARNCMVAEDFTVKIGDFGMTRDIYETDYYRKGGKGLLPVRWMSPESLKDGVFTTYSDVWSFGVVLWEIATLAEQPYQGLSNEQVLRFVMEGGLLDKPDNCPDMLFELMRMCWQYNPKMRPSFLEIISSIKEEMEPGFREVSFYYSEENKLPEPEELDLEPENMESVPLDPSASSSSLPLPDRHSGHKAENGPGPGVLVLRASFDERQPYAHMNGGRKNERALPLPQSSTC
Sequence of SRSF protein kinase 1 (Homo sapiens) (Q96SB4 whole entry): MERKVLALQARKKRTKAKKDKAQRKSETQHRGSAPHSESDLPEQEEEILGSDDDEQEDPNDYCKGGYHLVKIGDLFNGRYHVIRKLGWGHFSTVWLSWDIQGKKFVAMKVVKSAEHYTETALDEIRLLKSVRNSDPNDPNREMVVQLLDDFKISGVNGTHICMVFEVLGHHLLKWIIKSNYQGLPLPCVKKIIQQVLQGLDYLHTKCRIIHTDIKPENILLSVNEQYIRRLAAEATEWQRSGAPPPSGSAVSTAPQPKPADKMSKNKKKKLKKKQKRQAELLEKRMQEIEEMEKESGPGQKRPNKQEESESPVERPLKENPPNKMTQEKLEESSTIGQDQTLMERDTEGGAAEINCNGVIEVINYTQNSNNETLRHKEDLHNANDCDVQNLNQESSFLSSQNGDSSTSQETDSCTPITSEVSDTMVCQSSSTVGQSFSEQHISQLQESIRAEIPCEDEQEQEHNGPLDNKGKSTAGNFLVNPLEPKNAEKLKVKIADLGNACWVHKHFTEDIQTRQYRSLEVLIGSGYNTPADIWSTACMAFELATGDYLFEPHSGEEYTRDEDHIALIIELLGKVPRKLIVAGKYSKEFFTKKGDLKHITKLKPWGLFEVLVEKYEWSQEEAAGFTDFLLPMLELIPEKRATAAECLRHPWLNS
Sequence of Tyrosine-protein kinase Yes (Homo sapiens) (P07947 2-543 limits assumed): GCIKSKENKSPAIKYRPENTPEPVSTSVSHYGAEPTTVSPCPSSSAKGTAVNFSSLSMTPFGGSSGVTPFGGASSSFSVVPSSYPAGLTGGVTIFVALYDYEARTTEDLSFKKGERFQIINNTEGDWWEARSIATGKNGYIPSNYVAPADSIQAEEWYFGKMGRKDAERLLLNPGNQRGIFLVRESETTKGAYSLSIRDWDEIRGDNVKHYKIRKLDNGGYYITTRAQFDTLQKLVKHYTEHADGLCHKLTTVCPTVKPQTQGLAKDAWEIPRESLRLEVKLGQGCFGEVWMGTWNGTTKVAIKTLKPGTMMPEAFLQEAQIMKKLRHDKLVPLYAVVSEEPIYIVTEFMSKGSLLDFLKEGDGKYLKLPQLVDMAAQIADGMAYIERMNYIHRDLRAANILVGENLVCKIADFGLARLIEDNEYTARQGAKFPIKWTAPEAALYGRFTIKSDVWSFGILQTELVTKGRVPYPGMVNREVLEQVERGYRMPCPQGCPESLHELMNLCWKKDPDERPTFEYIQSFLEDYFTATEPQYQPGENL
Sequence of Ribosomal protein S6 kinase beta-1 (Homo sapiens) (P23443 whole entry, looked up): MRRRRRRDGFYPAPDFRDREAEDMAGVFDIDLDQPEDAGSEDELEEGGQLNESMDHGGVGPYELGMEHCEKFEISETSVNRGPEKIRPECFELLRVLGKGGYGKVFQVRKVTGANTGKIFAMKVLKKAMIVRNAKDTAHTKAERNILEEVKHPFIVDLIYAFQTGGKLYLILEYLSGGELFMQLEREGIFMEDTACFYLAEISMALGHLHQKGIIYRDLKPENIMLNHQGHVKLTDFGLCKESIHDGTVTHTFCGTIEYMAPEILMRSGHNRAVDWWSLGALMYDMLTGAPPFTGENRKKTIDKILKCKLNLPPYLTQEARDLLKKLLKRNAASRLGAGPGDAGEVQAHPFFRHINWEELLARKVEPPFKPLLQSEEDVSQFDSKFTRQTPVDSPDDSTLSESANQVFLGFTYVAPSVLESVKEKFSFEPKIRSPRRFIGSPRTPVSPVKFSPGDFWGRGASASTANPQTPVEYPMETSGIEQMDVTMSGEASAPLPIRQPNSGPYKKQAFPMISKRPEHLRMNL
Sequence of Tyrosine-protein kinase Lck (Homo sapiens) (P06239 2-509 limits assumed): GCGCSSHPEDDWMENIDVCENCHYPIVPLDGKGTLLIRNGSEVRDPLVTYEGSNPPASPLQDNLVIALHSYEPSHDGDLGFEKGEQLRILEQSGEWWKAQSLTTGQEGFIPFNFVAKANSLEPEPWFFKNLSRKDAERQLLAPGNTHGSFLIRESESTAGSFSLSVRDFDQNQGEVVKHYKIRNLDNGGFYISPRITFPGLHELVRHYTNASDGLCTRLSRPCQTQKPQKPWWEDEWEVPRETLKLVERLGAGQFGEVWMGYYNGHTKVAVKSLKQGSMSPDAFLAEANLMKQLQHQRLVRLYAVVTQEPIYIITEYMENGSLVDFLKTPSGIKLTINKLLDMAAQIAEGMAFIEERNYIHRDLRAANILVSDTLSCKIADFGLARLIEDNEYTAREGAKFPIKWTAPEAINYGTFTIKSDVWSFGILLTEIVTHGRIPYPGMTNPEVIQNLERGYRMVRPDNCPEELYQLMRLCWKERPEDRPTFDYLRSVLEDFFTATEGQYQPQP
Sequence of Serine/threonine-protein kinase PLK1 (Homo sapiens) (P53350 whole entry): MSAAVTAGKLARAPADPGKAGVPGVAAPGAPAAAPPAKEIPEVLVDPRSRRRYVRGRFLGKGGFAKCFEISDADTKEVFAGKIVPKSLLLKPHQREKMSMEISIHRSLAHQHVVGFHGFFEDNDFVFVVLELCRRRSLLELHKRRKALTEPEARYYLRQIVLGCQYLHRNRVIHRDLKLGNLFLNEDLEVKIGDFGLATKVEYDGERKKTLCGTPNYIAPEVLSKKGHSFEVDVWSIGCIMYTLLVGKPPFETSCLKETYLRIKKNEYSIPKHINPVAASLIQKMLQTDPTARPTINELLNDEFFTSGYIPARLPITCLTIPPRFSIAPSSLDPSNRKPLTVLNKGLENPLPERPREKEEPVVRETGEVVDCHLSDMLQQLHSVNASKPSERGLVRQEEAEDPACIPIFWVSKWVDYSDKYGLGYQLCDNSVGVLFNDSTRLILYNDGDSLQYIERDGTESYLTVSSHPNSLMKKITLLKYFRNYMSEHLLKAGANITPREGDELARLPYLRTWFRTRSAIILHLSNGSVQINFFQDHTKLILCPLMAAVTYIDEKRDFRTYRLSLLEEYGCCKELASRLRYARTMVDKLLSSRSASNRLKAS

Compound `Cc1n[nH]c2ccnc(OC3CCCCC3)c12` yielded a pH-dependent lipophilicity (logD) in [1] greater than 4.
As for `c1cc(-c2n[nH]c3ccnc(OC4CCOCC4)c23)cc(N2CCOCC2)n1`, the inhibition in data set [2] came to 0%; in data set [3] it was 11%; in [4], 8%; in data set [5], 0%; in data set [6], 0%; in data set [7], 0%. In [8], this compound came in with an inhibition of 9%.
`CC(C)n1cc(-c2n[nH]c3ccnc(OC4CCOCC4)c23)cn1`: the inhibition in [2] was determined as 19%; in [3], 40%; in data set [4] it was 0%; in data set [5] it was 0%; in [6], 16%; in [7] it was 0%. This compound also yielded an inhibition in data set [8] of 0%.
For `Cc1n[nH]c2ccnc(NC3CCCCC3)c12`, the Kp in [9] stood at 4.

One may read the logD as lipophilicity at a set pH, counting ionised and neutral species. Read a high logD as higher lipophilicity. In general, inhibition refers to the change of the read-out against control, counted positive when it falls. The low end stands for a weak effect, the high end for a strong effect.
